For five compounds, Activity, inhibition and Stabilty results are on record in ChEMBL document CHEMBL4732272, “Remodelin Is a Cryptic Assay Interference Chemotype That Does Not Inhibit NAT10-Dependent Cytidine Acetylation” (ACS Med Chem Lett, 2021).

The target of data set [1] is T1, RNA cytidine acetyltransferase (Homo sapiens) (UniProt Q9H0A0).
T1 sequence (whole entry): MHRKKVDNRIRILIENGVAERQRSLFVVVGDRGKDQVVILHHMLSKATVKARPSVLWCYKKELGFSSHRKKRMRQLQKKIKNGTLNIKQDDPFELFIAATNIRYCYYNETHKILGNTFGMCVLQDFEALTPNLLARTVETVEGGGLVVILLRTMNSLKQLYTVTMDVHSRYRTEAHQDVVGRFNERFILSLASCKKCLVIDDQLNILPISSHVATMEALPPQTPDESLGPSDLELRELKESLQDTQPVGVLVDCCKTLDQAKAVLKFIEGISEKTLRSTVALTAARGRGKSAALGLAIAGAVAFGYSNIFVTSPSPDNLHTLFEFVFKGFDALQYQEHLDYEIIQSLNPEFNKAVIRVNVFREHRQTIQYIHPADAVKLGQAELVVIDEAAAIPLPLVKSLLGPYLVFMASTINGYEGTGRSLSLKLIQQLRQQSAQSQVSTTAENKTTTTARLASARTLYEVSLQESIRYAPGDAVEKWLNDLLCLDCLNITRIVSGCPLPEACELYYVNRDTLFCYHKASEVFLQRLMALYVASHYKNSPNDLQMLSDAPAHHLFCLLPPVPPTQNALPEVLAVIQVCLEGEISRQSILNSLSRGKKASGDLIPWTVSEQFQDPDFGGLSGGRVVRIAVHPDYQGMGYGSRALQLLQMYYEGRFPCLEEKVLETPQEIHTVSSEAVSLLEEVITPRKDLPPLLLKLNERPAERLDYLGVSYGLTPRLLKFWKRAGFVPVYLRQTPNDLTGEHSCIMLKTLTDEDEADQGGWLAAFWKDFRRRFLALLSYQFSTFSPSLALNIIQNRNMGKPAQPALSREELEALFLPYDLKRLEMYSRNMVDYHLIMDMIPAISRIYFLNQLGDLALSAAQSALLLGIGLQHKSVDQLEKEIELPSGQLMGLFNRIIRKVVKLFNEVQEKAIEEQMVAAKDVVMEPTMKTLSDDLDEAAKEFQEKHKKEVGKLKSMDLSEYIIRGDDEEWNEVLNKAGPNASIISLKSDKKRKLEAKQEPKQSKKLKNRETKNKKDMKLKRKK
The experiment in a line: Stabilization of full length recombinant NAT10 (unknown origin) by DSLS based analysis. In a few lines: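 Full-length recombinant NAT10 thermal stability measured by differential static light scattering with ATP, acetyl-CoA or remodelin added.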

Data set [2] in a line: Aggregation property of the compound assessed as detergent sensitive inhibition of beta-lactamase AmpC at 33 to 100 uM. Format: physicochemical. Particulars: dose 33-100 µM.
Data set [3] has as its target T1, RNA cytidine acetyltransferase (Homo sapiens). The experiment in a line: Inhibition of NAT10-catalyzed RNA cytidine acetylation in human HeLa cells assessed as decrease in ac4C at helix 45 of 18S rRNA at 50 uM after 4 days by UV-HPLC analysis. In kind it is cell-based. Particulars: time 4.0 day. In a few lines:
(§1)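 Helix 34 and helix 45 ac4C of 18S rRNA analysed […] by UV-HPLC after cells were treated with remodelin at 50 μM for 4 d; NAT10 KD cells served as comparator.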

Data set [4] is described as follows: Stability of the compound in DMSO-d6 solution assessed as discoloration to dark brown colour in presence of light. In kind it is physicochemical. In a few lines:
(§2)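 Remodelin solutions followed over time: in aqueous buffer kept from light for 7 days; in DMSO monitored for darkening colour and new aromatic NMR resonances.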

Data set [5] has as its target T1, RNA cytidine acetyltransferase (Homo sapiens). The experiment in a line: Binding affinity to recombinant NAT10 acetyltransferase domain (494 to 753 residues) (unknown origin) by isothermal titration calorimetry. The essentials: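 Recombinant NAT10 acetyltransferase domain (residues 494–753) titrated with acetyl-CoA or remodelin by isothermal titration calorimetry.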

The target is the same in data set [6]. Nature of the data set: Inhibition of NAT10-catalyzed RNA cytidine acetylation in human HeLa cells assessed as decrease in ac4C at helix 45 of 18S rRNA at 50 uM after 48 hrs by nucleotide resolution sequencing analysis. In kind it is cell-based. The essentials: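 Helix 45 of 18S rRNA (C1842) read by nucleotide-resolution ac4C sequencing after 50 μM remodelin for 48 h; C→T change at the site scored as ac4C present, no mutation as loss; NAT10 KD as comparator.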

In the next data set the target is Tubulin (Homo sapiens) (UniProt P68371+Q9H4B7+P0DPH7+P68366+Q13509+Q71U36+P04350+Q3ZCM7+P07437+P68363+Q9BQE3+Q6PEY2+Q13885+Q9BVA1+Q9BUF5). The experiment in a line: Induction of tubulin acetylation in human HEK293T cells at 10 to 50 uM measured after 48 hrs by western blot analysis. Format: cell-based. Particulars: dose 10-50 µM.
Data set [7] deals with T1, RNA cytidine acetyltransferase (Homo sapiens). The experiment in a line: Inhibition of NAT10-catalyzed RNA cytidine acetylation in human HeLa cells assessed as decrease in ac4C level at 10 to 50 uM after 48 hrs by LC-MS assay. Particulars: dose 10-50 µM. In kind it is cell-based. The essentials:
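Wild-type cells treated with remodelin for 48 h; RNA ac4C levels quantified by LC-MS, with CRISPR-Cas9 NAT10 disruption as comparator.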

Data set [8] can be described thus: Stability of the compound in DMSO-d6 solution assessed as drug degradation measured after 24 hrs by NMR analysis. In kind it is physicochemical.
Data set [9] can be described thus: Redox activity of the compound assessed as H2O2 producion at 250 uM by horseradish peroxidase-phenol red counter screen based assay. Format: physicochemical.
Data set [10] can be described thus: Thiol reactivity with CoA at 1 to 50 uM measured after 30 mins by DACM thiol consumption assay. Format: ADME. Particulars: 0.5 h, dose 1-50 µM.
The target of data set [11] is T1, RNA cytidine acetyltransferase (Homo sapiens). The experiment in a line: Inhibition of NAT10-catalyzed RNA cytidine acetylation in human HeLa cells assessed as decrease in ac4C level at 50 uM after 48 hrs by Northern blot assay. In kind it is cell-based. The essentials: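 Following 48 h remodelin treatment, RNA probed by dot blot or Northern blot with an anti-ac4C antibody.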

Data set [12] shares this target. Nature of the data set: Inhibition of NAT10-catalyzed RNA cytidine acetylation in human HeLa cells assessed as decrease in ac4C level at 10 to 50 uM after 24 to 48 hrs by dot blot assay. Particulars: dose 10-50 µM, time 24-48 hrs. In kind it is cell-based.
Data set [13] has the same target. Nature of the data set: Inhibition of NAT10-catalyzed RNA cytidine acetylation in human HeLa cells assessed as decrease in ac4C at helix 34 of 18S rRNA at 50 uM after 4 days by UV-HPLC analysis. Format: cell-based. Particulars: time 4.0 day. The essentials: as §1
Data set [14] is described as follows: Redox activity of the compound assessed as H2O2 production at 250 uM in presence of DTT by horseradish peroxidase-phenol red counter screen based assay. In kind it is physicochemical.
Data set [15] is described as follows: Stability of the light-protected compound in aqueous buffer measured for 7 days. In kind it is physicochemical. Particulars: 168 h, time 7 day. The essentials:
as §2

Data set [16] is described as follows: Thiol-reactivity using La antigen containing reactive cysteine C232 and C245 in presence of DTT by ALARM NMR analysis. Format: ADME.
The nature of data set [17]: Aggregation property of peptides assessed as colloidal aggregate formation at 25 uM by dynamic light scattering analysis. In kind it is physicochemical.
Data set [18] relates to K562. Nature of the data set: Covalent protein binding in human K562 cells by rhodamine azide based fluorescence analysis. In kind it is functional, cell-based. Particulars: dose 10-100 µM. The essentials:
(§3)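 K562 cancer cell lysates incubated with clickable probes across a dose range (down to 10 μM), then click-labelled with rhodamine azide to visualise proteome labelling; competition run with remodelin added.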

The test system of data set [19] is K562. The experiment in a line: Covalent protein binding in human K562 cells at 10 to 100 uM in presence of remodelin by rhodamine azide based fluorescence analysis. In kind it is functional, cell-based. Particulars: dose 10-100 µM. The essentials: as §3

Activity calls are given as the source filed them. No cut-off for these calls is given here.

Consider `Nc1ncnc2c1ncn2[C@@H]1O[C@H](COP(=O)(O)OP(=O)(O)OP(=O)(O)O)[C@@H](O)[C@H]1O`, for which, in [1], the outcome was Active.

For `N#Cc1ccc(-c2csc(NN=C3CCCC3)n2)cc1`, the Activity entry is on record as “Not Active” in data set [2]; “Not Active” in data set [9]; “Not Active” in [10]; “Not Active” in data set [14]; “Active” in data set [16]; “Active” in [17]. In addition, the inhibition result in [3], in [6], in data set [7], in data set [11], in data set [12] and in [13] was “inactive” in each case. The Stabilty result is reported as “Unstable” in data set [4], “Unstable” in [8] and “Stable” in data set [15]. The outcome (in [5]; at Tubulin (Homo sapiens); in [1]) was inactive.

On to `C#CCNC(=O)c1ccc(-c2csc(NN=C3CCCC3)n2)cc1`, for which the Stabilty entry in [4] is listed as “Unstable”. Further, the Activity entry with K562 [18] is “Dose-dependent effect”. Further, in the data set with K562 [19], the result was inactive.

On to `CC(=O)SCCNC(=O)CCNC(=O)[C@H](O)C(C)(C)COP(=O)(O)OP(=O)(O)OC[C@H]1O[C@@H](n2cnc3c(N)ncnc32)[C@H](O)[C@@H]1OP(=O)(O)O`, for which the outcome in [5] and in data set [1] was Active.

For `C#CCN(N=C1CCCC1)c1nc(-c2ccc(Cl)cc2)cs1`, the Activity entry in the data set with K562 [18] was “Dose-dependent effect”.
